Hits are enriched below; roughly 2.7% of the tested compounds scored in any of these assays.
CHO parental Ca = signal in parental CHO cells, OX1R antagonist counter-screen; parental CHO-K1, ATP-induced calcium, Fluo-8 fluorescence; inhibition, % at 5.6 µM; 0.63% of 330,000 active;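 active = inhibition above that plate's mean sample inhibition plus 3 SD, cut at about 26% in these data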
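Test system: untransfected parental CHO cell line. Compound: one dose, 5.6 µM nominal. Detection: intracellular calcium via Fluo-8 no-wash fluorescent dye. Measure: % inhibition. Benchmarks: ATP-challenged DMSO wells low, unchallenged DMSO wells high.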
OX1R antag-1 = blocks the human orexin 1 receptor. OX1R-expressing cells, FRET antagonist read-out. inhibition, % at 6.6 µM. O43613. AID 485270. 1.8% of 330,000 active; in the data active = inhibition mostly above about 38%, no sharp cut-off; inactive = mostly below about 40%
OXTR ag = human OXTR agonism; P30559; CHO-OTR cells, Fluo-8 calcium fluorescence; normalized: DMSO 0%, oxytocin 100%; activation, % at 3 µM; 0.32% of 320,000 active; AID 2435;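 active = activation above the mean of all tested compounds plus 3 SD, cutoff set per screening run, cut at about 20% in these data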;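 note: peak over basal fluorescence ratio from a 100 s FLIPR kinetic read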
Target sequence (P30559 whole entry, looked up): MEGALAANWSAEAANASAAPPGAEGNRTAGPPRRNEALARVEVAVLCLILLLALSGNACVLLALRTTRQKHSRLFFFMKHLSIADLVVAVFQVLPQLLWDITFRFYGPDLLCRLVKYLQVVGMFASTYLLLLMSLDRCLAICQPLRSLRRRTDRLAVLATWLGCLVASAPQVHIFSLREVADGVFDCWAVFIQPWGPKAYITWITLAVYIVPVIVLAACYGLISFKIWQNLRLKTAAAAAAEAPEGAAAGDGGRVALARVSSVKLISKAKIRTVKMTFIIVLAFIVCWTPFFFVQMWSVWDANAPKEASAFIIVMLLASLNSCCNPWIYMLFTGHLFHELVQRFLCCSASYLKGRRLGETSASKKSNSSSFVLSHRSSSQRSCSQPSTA
V1R ag counter = counter-screen for oxytocin receptor agonists: human V1a receptor agonists; 0.25% of 320,000 active; AID 2797; CHO-V1R cells, Fluo-8 calcium fluorescence, agonist mode; 0% DMSO, 100% 3 nM vasopressin; activation, % at 3 µM;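 active = activation above the mean activation of all tested compounds plus 3 SD, per screening run, cut at about 20% in these data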;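 note: signal is peak over basal fluorescence ratio across a 100 second FLIPR read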
OX1R antag-2 = human HCRTR1 antagonism; O43613; CHO/OX1R cells, Fluo-8 calcium fluorescence, orexin A; inhibition, % at 5 µM; 0.43% of 330,000 active; AID 434989;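 active = inhibition above its plate's threshold, mean inhibition of all tested compounds on the plate plus 3 SD, cut at about 37% in these data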
OXTR potentiator = potentiators of human oxytocin receptor; activation, % at 3 µM; 0.061% of 320,000 active; P30559; CHO-OTR cells, Fluo-8 calcium fluorescence, potentiator mode; 0% = oxytocin EC15, 100% = EC100;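 active = activation above that plate's cutoff, the mean activation of tested compounds plus 3 SD, cut at about 6.6% in these data, passing the limit was not always enough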
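System: human OTR in CHO cells; Also added: sub-maximal oxytocin, roughly EC15; Timing: compound 6 min at room temperature before oxytocin, 100 s read; Technique: Fluo-8 intracellular calcium fluorescence, ex 470-495, em 515-575 nm; Controls: oxytocin EC15 low and EC100 high; Replication: singlicate.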
OX1R HTRF conf = OX1R (human) antagonism, HTRF confirmed. shares compounds with OX1R antag-1. OX1R-expressing cells, HTRF antagonist assay. inhibition, % at 6.6 µM. 49% of 1,800 active. AID 492964; in the data active = inhibition above about 55%;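 note: CHO cells expressing OX1R stimulated with orexin A at about EC80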
CHO-K1 HTRF = counter-screen: parental CHO-K1 HTRF response. shares compounds with OX1R antag-1. parental CHO-K1 cells, HTRF counterscreen. inhibition, % at 6.6 µM. 48% of 1,800 active. AID 493232; in the data active = inhibition above about 17%
Numbers stand for hits.

Results for COC(=O)C(Cc1ccc(O)cc1)NC(=O)C1CCN(S(=O)(=O)c2ccc(C)cc2)CC1 (configuration not stated) ?
CHO parental Ca: inactive; OX1R antag-1: inactive; OXTR ag: inactive; V1R ag counter: inactive; OX1R antag-2: inactive; OXTR potentiator: inactive

How did COc1cc(C#Cc2c(C=O)n(C)c3ccccc23)cc(OC)c1 do in these assays?
CHO parental Ca: inactive; OX1R antag-1: inactive; OXTR ag: inactive; V1R ag counter: inactive; OX1R antag-2: inactive; OXTR potentiator: inactive

What do the screens show for `C=CCSc1nnc2c(n1)OC(c1cccnc1)Nc1ccccc1-2` (configuration not stated)?
CHO parental Ca: inactive; OX1R antag-1: 78; OXTR ag: inactive; V1R ag counter: inactive; OX1R antag-2: inactive; OXTR potentiator: inactive; OX1R HTRF conf: inactive; CHO-K1 HTRF: inactive

How did CC(C)(C)NC(=O)COC(=O)c1ccc(Cl)cc1O do in these assays?
CHO parental Ca: inactive; OX1R antag-1: inactive; OXTR ag: inactive; V1R ag counter: inactive; OX1R antag-2: inactive; OXTR potentiator: inactive

Results for Clc1ccccc1OCCn1cnc2ccccc21 ?
CHO parental Ca: inactive; OX1R antag-1: inactive; OXTR ag: inactive; V1R ag counter: inactive; OX1R antag-2: inactive; OXTR potentiator: inactive

Results for COc1cc(NC(=O)c2cc(-c3ccc(C)cc3)on2)cc(OC)c1OC ?
CHO parental Ca: inactive; OX1R antag-1: inactive; OXTR ag: inactive; V1R ag counter: inactive; OX1R antag-2: inactive; OXTR potentiator: inactive

How did Cc1nc(NC(=O)c2ccccc2)sc1-c1csc(N)n1 do in these assays?
CHO parental Ca: inactive; OX1R antag-1: 96; OXTR ag: inactive; V1R ag counter: inactive; OX1R antag-2: inactive; OXTR potentiator: inactive; OX1R HTRF conf: 92; CHO-K1 HTRF: inactive

What do the screens show for `COc1cccc(C(=O)N(Cc2cc3cc(C)ccc3[nH]c2=O)C(C)C)c1`?
CHO parental Ca: inactive; OX1R antag-1: 77; OXTR ag: inactive; V1R ag counter: inactive; OX1R antag-2: inactive; OXTR potentiator: inactive; OX1R HTRF conf: 68; CHO-K1 HTRF: inactive

Results for Cn1c(N=NC(=O)c2ccccc2)c(O)c2ccccc21 ?
CHO parental Ca: inactive; OX1R antag-1: 137; OXTR ag: inactive; V1R ag counter: inactive; OX1R antag-2: inactive; OXTR potentiator: inactive; OX1R HTRF conf: 98; CHO-K1 HTRF: 52

Results for O=C1c2cc([N+](=O)[O-])cc3cc([N+](=O)[O-])cc(c23)C(=O)N1c1ccccn1 ?
CHO parental Ca: inactive; OX1R antag-1: 82; OXTR ag: inactive; V1R ag counter: inactive; OX1R antag-2: inactive; OXTR potentiator: inactive; OX1R HTRF conf: 73; CHO-K1 HTRF: 114

What do the screens show for `NC(=O)c1ccsc1NC(=O)c1ccc2c(c1)CCCC2`?
CHO parental Ca: inactive; OX1R antag-1: 79; OXTR ag: inactive; V1R ag counter: inactive; OX1R antag-2: inactive; OXTR potentiator: inactive; OX1R HTRF conf: 66; CHO-K1 HTRF: inactive

How did CCN(CC)S(=O)(=O)c1ccc(NC(=O)CO/N=C(\N)c2ccccc2)cc1 do in these assays?
CHO parental Ca: inactive; OX1R antag-1: inactive; OXTR ag: inactive; V1R ag counter: inactive; OX1R antag-2: inactive; OXTR potentiator: inactive

How did CSc1cccc(NC(=O)/C=C/c2cccc(Cl)c2)c1 do in these assays?
CHO parental Ca: inactive; OX1R antag-1: 78; OXTR ag: inactive; V1R ag counter: inactive; OX1R antag-2: inactive; OXTR potentiator: inactive; OX1R HTRF conf: 71; CHO-K1 HTRF: inactive

What do the screens show for `CCc1nnc(N/N=C/c2cccs2)n1N`?
CHO parental Ca: inactive; OX1R antag-1: 84; OXTR ag: inactive; V1R ag counter: inactive; OX1R antag-2: inactive; OXTR potentiator: inactive; OX1R HTRF conf: inactive; CHO-K1 HTRF: inactive

How did COc1ccc(OC)c(CNn2c(-c3ccccc3F)nc3ccccc3c2=O)c1 do in these assays?
CHO parental Ca: inactive; OX1R antag-1: inactive; OXTR ag: inactive; V1R ag counter: inactive; OX1R antag-2: inactive; OXTR potentiator: inactive

How did Cc1ncsc1CCOC(=O)c1ccc([N+](=O)[O-])cc1 do in these assays?
CHO parental Ca: inactive; OX1R antag-1: 82; OXTR ag: inactive; V1R ag counter: inactive; OX1R antag-2: inactive; OXTR potentiator: inactive; OX1R HTRF conf: inactive; CHO-K1 HTRF: 34

Results for Cc1ccccc1-n1nc(C(=O)O)c(C)c(C#N)c1=O ?
CHO parental Ca: inactive; OX1R antag-1: 101; OXTR ag: inactive; V1R ag counter: inactive; OX1R antag-2: inactive; OXTR potentiator: inactive; OX1R HTRF conf: inactive; CHO-K1 HTRF: 36

Results for COCCN1Cc2cccc(C(=O)Nc3cccc(-c4nc5ccccc5[nH]4)c3)c2C1=O ?
CHO parental Ca: inactive; OX1R antag-1: 86; OXTR ag: inactive; V1R ag counter: inactive; OX1R antag-2: inactive; OXTR potentiator: inactive; OX1R HTRF conf: 60; CHO-K1 HTRF: inactive

What do the screens show for `O=C(NCc1ccco1)C1CCN(C(=O)c2ccc(Cl)cc2)CC1`?
CHO parental Ca: inactive; OX1R antag-1: inactive; OXTR ag: inactive; V1R ag counter: inactive; OX1R antag-2: inactive; OXTR potentiator: inactive

How did Nc1nc(Nc2ccccc2F)nc(N2CCOCC2)c1[N+](=O)[O-] do in these assays?
CHO parental Ca: inactive; OX1R antag-1: inactive; OXTR ag: inactive; V1R ag counter: inactive; OX1R antag-2: inactive; OXTR potentiator: inactive

How did CC(C)C[C@H](NC(=O)N1CC(=O)Nc2ccccc21)C(=O)N[C@@H](Cc1c[nH]c2ccccc12)C(=O)O do in these assays?
CHO parental Ca: inactive; OX1R antag-1: 82; OXTR ag: inactive; V1R ag counter: inactive; OX1R antag-2: inactive; OXTR potentiator: inactive; OX1R HTRF conf: inactive; CHO-K1 HTRF: inactive

Results for CCCn1cc(CN2CCC(Oc3ccc(C(=O)N4CCCC4)cc3)CC2)c(C)n1 ?
CHO parental Ca: inactive; OX1R antag-1: inactive; OXTR ag: inactive; V1R ag counter: inactive; OX1R antag-2: inactive; OXTR potentiator: inactive

What do the screens show for `CC(C)C(NS(=O)(=O)c1cccc2nsnc12)C(=O)Nc1nccs1` (configuration not stated)?
CHO parental Ca: inactive; OX1R antag-1: inactive; OXTR ag: inactive; V1R ag counter: inactive; OX1R antag-2: inactive; OXTR potentiator: inactive

What do the screens show for `CCN(CC)c1ccc(N=Nc2ncn[nH]2)cc1`?
CHO parental Ca: inactive; OX1R antag-1: 139; OXTR ag: inactive; V1R ag counter: inactive; OX1R antag-2: inactive; OXTR potentiator: inactive; OX1R HTRF conf: inactive; CHO-K1 HTRF: 56

Source: PubChem (The Scripps Research Institute Molecular Screening Center)
